High-throughput results (PubChem)
GRK2 inh: compounds blocking aptamer binding on GRK2 – biochemical, human GRK2, bead flow cytometry, HTS, primary screen | Beta-adrenergic receptor kinase 1 (Homo sapiens), P25098 | FAM-aptamer displacement from GRK2 | inhibition of aptamer binding, % at 10 µM | hit rate 0.59% among 330,000;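 active means inhibition of aptamer binding above 40%, roughly 3 SD of noise, on plates passing a quality check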;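 further: median bead fluorescence of bound FAM aptamer so fluorescent compounds give negative values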
LMPTP block: LMPTP phosphatase inhibitors, primary screen, biochemical, fluorescence intensity, uHTS | Low molecular weight phosphotyrosine protein phosphatase (Homo sapiens), P24666 | recombinant LMPTP-A, OMFP fluorogenic substrate | inhibition, % at 20 µM | hit rate 0.22% among 360,000;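 active means compounds that cut the enzyme signal by at least half of the control window in the single-dose screen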;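 further: plate controls were DMSO wells with enzyme plus substrate for no effect and substrate without enzyme for full effect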
Target sequence (P24666 whole entry, looked up): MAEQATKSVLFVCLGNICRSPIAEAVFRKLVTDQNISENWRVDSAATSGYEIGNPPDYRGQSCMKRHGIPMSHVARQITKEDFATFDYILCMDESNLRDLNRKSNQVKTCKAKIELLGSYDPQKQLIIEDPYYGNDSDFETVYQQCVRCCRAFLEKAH
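Buffer or medium: Bis-Tris pH 6.0, DTT, detergent; Assay system: LMPTP-A enzyme; Quantity: 0.625 nM enzyme; Detection: endpoint fluorescence intensity; Times: 50 min dark incubation at room temperature; Controls: substrate-only low control, DMSO enzyme-plus-substrate high control; Doses: single 20 µM dose; Read-out: percent inhibition versus substrate-only and uninhibited controls; Reagent: 400 µM OMFP.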
DNMT1 block: human DNMT1 methyltransferase inhibitors, primary screen, biochemical, molecular beacon, fluorescence, HinP1I cleavage, uHTS; inhibition (reported as % activation of signal), % at 10 µM; hit rate 0.83% among 360,000; AID 588458, 2011; in the data active means inhibition above about 50%
SUMO1-SIM PPI: modulators of SUMO1 protein-protein interactions, primary screen, biochemical, uHTS; SUMO1 binding to a labelled peptide, TR-FRET, 1 h; inhibition, % at 20 µM; hit rate 0.33% among 360,000; in the data active means inhibition above about 37%
Target sequence (P63165 whole entry, looked up): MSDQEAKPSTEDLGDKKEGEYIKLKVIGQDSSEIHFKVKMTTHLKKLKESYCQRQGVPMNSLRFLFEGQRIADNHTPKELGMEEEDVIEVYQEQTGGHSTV
STEP inh: STEP phosphatase inhibitors, primary screen, biochemical, fluorescence intensity, uHTS; Tyrosine-protein phosphatase non-receptor type 5 (Homo sapiens), P54829; recombinant STEP, OMFP fluorogenic substrate; inhibition, % at 20 µM; hit rate 0.25% among 360,000; AID 588621, 2011;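 active means inhibition at 20 µM, scaled per plate between control wells, above about 37%, limit read from the data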;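 further: 0% = DMSO with enzyme and substrate and 100% = substrate only without enzyme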
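System: isolated STEP enzyme; schedule: 20 min enzyme reaction at room temperature, protected from light; medium: Bis-Tris buffer pH 6.0, 2.5 mM DTT, 0.005% Tween 20; signal: fluorescence, 480/540 nm; dosing: single compound dose of 20 µM, 1% DMSO final; also added: OMFP substrate, 25 µM final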
Scp-1 inhibitor: Scp-1 phosphatase inhibitors, primary screen, biochemical, colorimetric, uHTS; Carboxy-terminal domain RNA polymerase II polypeptide A small phosphatase 1 (Homo …; Recombinant Scp1, phosphopeptide, malachite green phosphate absorbance; inhibition, % at 20 µM; hit rate 0.88% among 340,000; AID 493091, 2011;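 active means inhibition above about 50% at 20 µM, limit read from the data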;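 further: plate controls were DMSO wells with enzyme for no effect and wells lacking enzyme for full effect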
Target sequence (Q9GZU7 76-261 limits assumed): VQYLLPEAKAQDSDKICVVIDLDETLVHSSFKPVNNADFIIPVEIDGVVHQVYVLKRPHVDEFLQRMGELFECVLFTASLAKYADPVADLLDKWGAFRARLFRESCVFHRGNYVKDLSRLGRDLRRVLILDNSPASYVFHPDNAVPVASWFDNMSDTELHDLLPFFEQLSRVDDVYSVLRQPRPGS
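Test system: SCP-1 phosphatase catalytic domain, residues 76-261 | Compound dosing: One concentration, 20 µM, with 1.0% DMSO | Schedule: 45 min room-temperature reaction, 5 min colour, 30 min stabiliser | Detection: Absorbance at 630 nm | Read-out basis: % inhibition of SCP-1 phosphate liberation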
GRK2 CP1: GRK2 aptamer-displacing inhibitors, retest, confirmation, biochemical, cherry pick 1, bead flow cytometry; shares compounds with GRK2 inh; bead-bound GRK2, FAM-aptamer displacement; aptamer displacement, % at 10 µM; hit rate 4% among 2,000; AID 504451, 2011;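 active means aptamer displacement above 40%, near three times the noise of non-fluorescent compounds, on plates passing quality checks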;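 further: negative values mostly reflect intrinsic compound fluorescence rather than true enhancement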
Aptamer quench: counter-screen for GRK2 aptamer inhibitors: fluorescent aptamer quenchers | AID 504521 | 110 tested, under 10 active | fluorescence change (kMESF span), kMESF (concentration not given with the values) | shares compounds with GRK2 inh | Fluorescent RNA aptamer beads, quenching, flow cytometry; hits give high values;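 active means compounds whose bead fluorescence drops by more than 37 kMESF across the dose range, marking them as dye quenchers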
FAM quench CP1: aptamer fluorescence quenching in GRK2 counter-screen; shares compounds with GRK2 inh; Carboxyfluorescein RNA aptamer on beads, flow cytometry quenching; hits give low values; fluorescence response (% of DMSO), % at 10 µM; 2,000 tested, under 10 active;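 active means compounds that quench the bead-bound fluorescent RNA probe, cutting fluorescence to under half of the solvent control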;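 further: counterscreen run without GRK2 so only probe quenching by compound is measured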
GRK2 CP2: GRK2 aptamer-displacing inhibitors, hit retest, confirmation, biochemical, cherry pick 2, bead flow cytometry | bead-bound GRK2, FAM-aptamer displacement | 360 tested, under 10 active | shares compounds with GRK2 inh | inhibition of aptamer binding, % at 10 µM;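 active means inhibition of aptamer binding above 40%, about triple the noise seen with nonglowing compounds, on plates passing quality control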;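 further: negative values mostly come from compounds that fluoresce themselves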
FAM quench CP2: quenches fluorescent RNA aptamer, GRK2 hit artifact. shares compounds with GRK2 inh. carboxyfluorescein RNA aptamer beads, flow cytometry quenching; hits give low values. fluorescence response vs DMSO, % at 10 µM. 360 tested, under 10 active. AID 588494;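 active means response vs DMSO under 50%, meaning signal dropped by over half, treated as fluorescence quencher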;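 further: labelled aptamer on streptavidin beads without GRK2 as a quench counter-screen; 100% = bead fluorescence of DMSO wells and lower means quenching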
The depositor's hits bear a star; . = no result shown. Shown are actives, neighbours in structure and some others; about 2.2% of the full set was active somewhere.

SMILES	GRK2 inh	LMPTP block	DNMT1 block	SUMO1-SIM PPI	STEP inh	Scp-1 inhibitor	GRK2 CP1	FAM quench CP1	others
O=C(NC(=S)Nc1ccc2oc(-c3ccncc3)nc2c1)c1ccccc1F	40.0	-0.1	18.0	6.9	2.6	-1.9	-14.3	99.7
CCc1nc2ccc(C(=O)Nc3cccc(NS(C)(=O)=O)c3)cn2c1N(C)C(=O)c1cccc(OC)c1	.	0.4	-1.4	4.8	1.1	.	.	.
COc1ccc(CNC(=O)CCS(=O)(=O)c2ccc3nc(C)sc3c2)cc1	.	-2.1	1.7	0.8	-0.1	.	.	.
CC(C)(C(=O)c1ccccc1)/[N+]([O-])=C/c1ccc(Br)cc1	60.0*	-1.3	0.2	-7.1	0.3	-5.6	-3.2	102.2
CC1CCN(c2nc(CN3CCCCC3)nc3scc(-c4ccccc4)c23)CC1	0.0	0.8	1.0	-2.9	-3.1	2.4	-3.1	94.5
COCCn1c(=NC(=O)c2cccs2)sc2cc(NC(C)=O)ccc21	1.0	-0.1	-6.1	-0.7	-1.2	-5.5	.	.
O=C(Oc1cccc(NC(=O)c2ccco2)c1)c1ccc(Br)c(S(=O)(=O)N2CCCCC2)c1	0.0	2.6	-4.2	-2.0	2.2	-16.0	.	.
COc1ccccc1NC(=O)c1ccccc1Oc1ccccc1	41.0*	3.9	-5.2	4.3	1.5	-17.8	-0.3	92.3
CCCC(=O)Nc1c(-c2ccccc2)[nH][nH]c1=O	.	0.0	-14.0	-2.2	2.5	.	.	.
Cn1c(=O)[nH]c(=O)c2c1nc(SCCN1CCOCC1)n2Cc1ccccc1	89.0*	-2.4	-1.9	-1.9	-2.4	-3.6	-1.7	103.8
Cc1nn(-c2ccccc2)c(C)c1/C=N/n1c(-c2ccncc2)n[nH]c1=S	0.0	1.9	4.0	4.6	3.7	1.2	.	.
CSc1ccccc1C(=O)NCCCn1ccnc1	100.0*	-6.7	4.2	1.8	-0.3	-5.0	2.1	94.1
O=Cc1nc(-c2ccccc2Cl)n2ccccc12	45.0*	-0.6	1.0	-16.8	-0.6	-5.2	-4.5	96.6
O=C(N/N=C/c1cccc([N+](=O)[O-])c1)c1nc2ccccc2c(=O)[nH]1	1.0	-2.1	3.0	-5.8	1.6	-0.7	.	.
Cc1ccc(C)c(N2CCN(C(C(=O)NC3CCCC3)C(C)C)CC2)c1 (stereo unspecified)	.	-1.8	.	1.0	.	.	.	.
COc1ccc(/C=C2\CCn3c2nc2cc(C(=O)O)ccc2c3=O)cc1	41.0*	-1.2	1.6	-22.2	-0.5	-1.1	.	.	GRK2 CP2=0.2;FAM quench CP2=99.0
CN(C)Cc1csc(NC(=O)Nc2ccccc2C(C)(C)C)n1	.	-2.0	-0.9	-3.1	0.1	.	.	.
Cc1cc2ccccc2n1CCNC(=O)C1CCCC1	99.0*	0.7	-6.1	-16.6	2.8	-3.6	-0.7	100.4	GRK2 CP2=-1.1;FAM quench CP2=99.0
O=C(NC(c1ccc(-c2ccccc2)cc1)c1cnccn1)C1CCN(Cc2ccc3c(c2)OCO3)CC1 (stereo unspecified)	.	0.1	-2.5	-3.5	-1.7	.	.	.
COc1ccc(NC(=O)CN2c3cccc4cccc(c34)S2(=O)=O)cc1OC	.	0.5	-9.1	-14.1	-0.3	.	.	.
Cc1ccc2nc(SCC(=O)Nc3ccc4c(c3)OCCO4)[nH]c2c1	1.0	-2.0	-7.9	-2.5	-1.3	-3.3	.	.	GRK2 CP2=18.6;FAM quench CP2=101.0
COc1ccc(C(=O)NCc2ccc3c(c2)cc(C)n3C)cc1	1.0	15.4	-9.3	-20.3	1.2	-9.2	.	.
Cc1cnnn1-c1ccc(C(=O)CCl)cc1	56.0*	-0.1	-1.6	-2.5	-1.8	2.8	-52.4	97.8
COc1cc(C2C(C#N)=C(N)Oc3cc(C)oc(=O)c32)cc(OC)c1OC (stereo unspecified)	0.0	-0.6	-0.7	9.6	0.4	-16.9	.	.
O=c1cc(CN2CCN(Cc3ccc(F)cc3)C(CCO)C2)[nH]c2ccccc12 (stereo unspecified)	41.0*	-0.2	1.0	2.4	0.3	0.1	.	.	GRK2 CP2=1.4;FAM quench CP2=99.0
SMILES	GRK2 inh	LMPTP block	DNMT1 block	SUMO1-SIM PPI	STEP inh	Scp-1 inhibitor	GRK2 CP1	FAM quench CP1	others
O=S(=O)(O)c1cc(O)c2c(O)c(N=Nc3cc(Cl)ccc3O)c(S(=O)(=O)O)cc2c1	99.0*	102.1*	84.8*	84.2*	100.8*	83.3*	70.0*	99.5	Aptamer quench=6.6
CCOC(=O)C1=CCN(S(=O)(=O)c2ccc(Cl)cc2)C1c1ccc(C)cc1 (stereo unspecified)	.	3.6	1.0	0.4	5.7	.	.	.
O=C(O)c1c2c(nc3ccccc13)/C(=C/c1ccc(O)cc1)CC2	67.0*	17.2	86.8*	19.4	40.7*	62.1*	50.2*	98.5	Aptamer quench=8.9
CC(=O)NNc1ncnc2ccccc12	0.0	1.0	-1.1	4.3	0.5	2.9	.	.
COc1ccccc1NC(=O)c1c(NC(=O)c2ccco2)sc2c1CCC2	1.0	1.4	2.1	-0.8	2.3	-13.5	.	.
Cn1c(=O)[nH]c(=O)c2c1nc(Br)n2CC(O)COc1ccccc1 (stereo unspecified)	75.0*	0.5	-3.3	12.7	-7.4	-10.5	-3.7	101.7
CCn1c(CSc2ncccn2)nnc1SCC(=O)N1CCc2ccccc21	0.0	-1.0	-0.9	0.8	1.4	-3.8	.	.
